Assay results as given in ChEMBL document CHEMBL1125270, “Renin inhibitors containing esters at the P2-position. Oral activity in a derivative of methyl aminomalonate” (J Med Chem, 1991).

Experiments:
Cathepsin D [1] = target: T1, Cathepsin D (Bos taurus, UniProt P80209); assay: Inhibition of Bovine Cathepsin D.
T1 sequence (P80209 whole entry): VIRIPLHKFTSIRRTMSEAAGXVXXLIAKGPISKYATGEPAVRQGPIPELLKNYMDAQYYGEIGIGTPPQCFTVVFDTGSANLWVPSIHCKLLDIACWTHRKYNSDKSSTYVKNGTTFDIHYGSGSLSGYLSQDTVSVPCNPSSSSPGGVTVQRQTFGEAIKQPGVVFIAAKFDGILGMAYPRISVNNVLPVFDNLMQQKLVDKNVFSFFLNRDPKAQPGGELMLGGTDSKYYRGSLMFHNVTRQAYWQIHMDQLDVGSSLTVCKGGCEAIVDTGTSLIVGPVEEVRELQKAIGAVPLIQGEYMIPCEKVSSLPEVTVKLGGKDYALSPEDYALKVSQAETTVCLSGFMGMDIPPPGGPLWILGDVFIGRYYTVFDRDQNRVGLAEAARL
Outline: (§1)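 Bovine cathepsin D hydrolysing twice-crystallised bovine hemoglobin at pH 3.2 and 37 °C, run in duplicate. Net absorbance at 280 nm was read in acid-precipitated supernatants and compared with uninhibited controls. IC50 came from nonlinear regression over six inhibitor concentrations.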

Monkey [2] = assay: Maximum fall in mean arterial blood pressure expressed in mmHg following a 30 mg/kg dose in monkeys.; format: functional, Cercopithecidae
Outline: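 Conscious monkeys were dosed orally by gavage at 30 mg/kg in water/dimethylacetamide/Tween 80 (62.5:7.5:30), 2 mL/kg. Two models were used: high-renin normotensive (sodium restriction plus furosemide) or renal hypertensive (renal artery clipping). Mean arterial pressure was followed for 3 h, and the maximum fall in mmHg was recorded. N is given per compound.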

[3] = target: Renin (Macaca fascicularis); assay: Inhibition of monkey plasma renin
Cathepsin D [4] = target: T1, Cathepsin D; assay: Inhibitory concentration on Bovine Cathepsin D; outline: as §1
Renin = target: T2, Renin (Homo sapiens, UniProt P00797); assay: Inhibitory concentration against human renin
T2 sequence (P00797 whole entry): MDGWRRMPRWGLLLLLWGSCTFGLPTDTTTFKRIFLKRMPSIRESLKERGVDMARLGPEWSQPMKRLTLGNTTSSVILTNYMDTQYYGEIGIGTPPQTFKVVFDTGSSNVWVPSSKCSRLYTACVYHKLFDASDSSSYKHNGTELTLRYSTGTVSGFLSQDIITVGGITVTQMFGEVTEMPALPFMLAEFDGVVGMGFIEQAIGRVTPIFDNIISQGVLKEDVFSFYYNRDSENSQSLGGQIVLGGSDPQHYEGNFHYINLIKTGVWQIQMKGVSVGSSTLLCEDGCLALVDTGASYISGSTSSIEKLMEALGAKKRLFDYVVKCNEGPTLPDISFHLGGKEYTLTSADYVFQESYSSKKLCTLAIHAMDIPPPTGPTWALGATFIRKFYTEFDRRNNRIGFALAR

[5] = target: Chymotrypsinogen A (Bos taurus) (UniProt P00766); assay: % degradation to Chymotrypsinogen proteolysis at 30 mins.
Outline: (§2)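 Bovine chymotrypsin in buffered solution at pH 6.9, following a previously established method. Test compound was incubated with the enzyme, and the percent of compound degraded was read at 15 or 30 min.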

[6] = target: Chymotrypsinogen A (Bos taurus) (UniProt P00766); assay: % degradation to Chymotrypsinogen proteolysis at 15 mins.; outline: as §2
Monkey [7] = assay: Maximum fall in mean arterial blood pressure expressed in mmHg following a 3 mg/kg intravenous dose in monkeys

| SMILES | IC50 (Cathepsin D [1]) | Blood pressure (Monkey [2]) | IC50 [3] | IC50 (Cathepsin D [4]) | further results |
| --- | --- | --- | --- | --- | --- |
| COC(=O)CC(NC(=O)[C@H](Cc1ccccc1)NS(=O)(=O)N1CCOCC1)C(=O)N[C@@H](CC1CCCCC1)[C@@H](O)[C@H](O)CC(C)C (stereo partly drawn) | 0.027 µM | 3 mmHg | 0.00018 µM | – | – |
| COC(=O)C(NC(=O)[C@H](Cc1ccccc1)NS(=O)(=O)N1CCOCC1)C(=O)N[C@@H](CC1CCCCC1)[C@@H](O)[C@H](O)CC(C)C (stereo in doubt; 4A) | 0.046 µM | – | – | – | Blood pressure (Monkey [2]; 30 mg/kg): 18 mmHg |
| COC(=O)C(NC(=O)[C@H](Cc1ccccc1)NS(=O)(=O)N1CCOCC1)C(=O)N[C@@H](CC1CCCCC1)[C@@H](O)[C@H](O)CC(C)C (stereo in doubt; 4) [listing 1 of 2 here] | 0.036 µM | – | – | – | Blood pressure (Monkey [2]; 30 mg/kg): 22 mmHg |
| COC(=O)C(NC(=O)[C@H](Cc1ccccc1)NS(=O)(=O)N1CCOCC1)C(=O)N[C@@H](CC(C)C)[C@@H](O)CC(=O)NCCN1CCOCC1 (stereo partly drawn) | – | – | – | > 1 µM | IC50 (Renin): 0.13 µM |
| CCCCCCOC(=O)C(NC(=O)[C@H](Cc1ccccc1)NS(=O)(=O)N1CCOCC1)C(=O)N[C@@H](CC1CCCCC1)[C@@H](O)[C@H](O)CC(C)C (stereo partly drawn) | 0.1 µM | – | 0.015 µM | – | Degradation [5]: 15% |
| COC(=O)C(NC(=O)[C@H](Cc1ccccc1)NS(=O)(=O)N1CCOCC1)C(=O)N[C@@H](CC1CCCCC1)C(=O)C(F)(F)C(=O)NCCN1CCOCC1 (stereo partly drawn) | – | 16 mmHg | – | 0.515 µM | – |
| COC(=O)C(NC(=O)[C@H](Cc1ccccc1)NS(=O)(=O)N1CCOCC1)C(=O)N[C@@H](CC1CCCCC1)[C@@H](O)[C@H](O)CC(C)C (stereo in doubt; 4) [listing 2 of 2 here] | – | – | – | – | Degradation [6]: 89%; Degradation [5]: 100% |
| CC(C)C[C@@H](O)[C@H](O)[C@H](CC1CCCCC1)NC(=O)C(NC(=O)[C@H](Cc1ccccc1)NS(=O)(=O)N1CCOCC1)C(=O)O (stereo partly drawn) | 0.31 µM | – | 0.027 µM | – | – |
| COC(=O)C(NC(=O)[C@H](Cc1ccccc1)NS(=O)(=O)N1CCOCC1)C(=O)N[C@@H](CC1CCCCC1)[C@@H](O)[C@H](O)CC(C)C (stereo in doubt; 4B) | 0.077 µM | – | – | – | Blood pressure (Monkey [2]; 30 mg/kg): 14 mmHg |
| C=CCOC(=O)C(NC(=O)[C@H](Cc1ccccc1)NS(=O)(=O)N1CCOCC1)C(=O)N[C@@H](CC1CCCCC1)[C@@H](O)[C@H](O)CC(C)C (stereo partly drawn) | > 0.1 µM | – | 0.00095 µM | – | Degradation [5]: 65% |
| COC(=O)C(NC(=O)[C@H](Cc1ccccc1)NS(=O)(=O)N1CCOCC1)C(=O)N[C@@H](CC1CCCCC1)[C@@H](O)CC(=O)NCCN1CCOCC1 (stereo partly drawn) | – | – | – | > 1 µM | Blood pressure (Monkey [7]): 16 mmHg |
| CSC[C@H](NC(=O)[C@H](Cc1ccccc1)NC(=O)N1CCOCC1)C(=O)N[C@@H](CC1CCCCC1)[C@@H](O)C(=O)OC(C)C | – | 9 mmHg | – | 0.024 µM | – |
| COc1ccc(C[C@H](NC(=O)CC(C)(C)N)C(=O)N[C@@H](Cc2c[nH]cn2)C(=O)N[C@@H](CC2CCCCC2)[C@@H](O)[C@@H](O)CC(C)C)cc1 | > 1 µM | 8 mmHg | – | – | – |
| CC(C)C[C@@H](O)[C@H](O)[C@H](CC1CCCCC1)NC(=O)C(NC(=O)[C@H](Cc1ccccc1)NS(=O)(=O)N1CCOCC1)C(=O)OC(C)C (stereo partly drawn) | 0.043 µM | 16 mmHg | 0.00068 µM | – | Degradation [5]: 70% |
| COC(=O)CCC(NC(=O)[C@H](Cc1ccccc1)NS(=O)(=O)N1CCOCC1)C(=O)N[C@@H](CC1CCCCC1)[C@@H](O)[C@H](O)CC(C)C (stereo partly drawn) | 0.03 µM | 12 mmHg | 0.0014 µM | – | – |
| CCCCNC(=O)[C@@H](C[C@H](O)[C@H](CC1CCCCC1)NC(=O)[C@H](Cc1c[nH]cn1)NC(=O)[C@H](Cc1ccccc1)CS(=O)(=O)C(C)(C)C)C(C)C | – | 16 mmHg | – | 1.3 µM | – |
